Test results as given in ChEMBL document CHEMBL4819088, “Synthesis and in vivo screening of isosteviol derivatives as new cardioprotective agents” (2021).
The source made the active and inactive calls. No cut-off for these calls is given here.

What was measured:
[1] = species: Danio rerio; experiment: Prevention of doxorubicin-induced Zebrafish mortality assessed as survival rate at 5 uM incubated for 48 hrs by inverted fluorescence microscopy (reference value: 52%); type: functional
[2] = species: Danio rerio; experiment: Prevention of doxorubicin-induced Zebrafish mortality assessed as survival rate at 40 uM incubated for 48 hrs by inverted fluorescence microscopy (reference value: 52%); type: functional
[3] = species: Danio rerio; experiment: Cardioprotective activity against doxorubicin-induced (cmlc2:GFP) transgenic Zebrafish assessed as protection of heart measured after 48 hrs; type: functional, organism-based; settings: dose 20-60 µM
In short: (§1)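 Tg(cmlc2:GFP) embryos, 24 hpf, 20 per well, exposed to DOX (80 μM) with or without test compound at its optimum concentration for 48 h. At 72 hpf, heart rate, fractional shortening, stroke volume and cardiac output were derived from fluorescence imaging of atrium and ventricle. Mean ± S.D., n = 4.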

[4] = system: Danio rerio; experiment: Cardioprotective activity in (cmlc2:GFP) transgenic Zebrafish assessed as reduction in doxorubicin-induced cardiac edema measured after 48 hrs; type: functional, organism-based
[5] = species: Danio rerio; experiment: Prevention of doxorubicin-induced Zebrafish mortality assessed as increase in survival rate incubated for 48 hrs by inverted fluorescence microscopy; type: functional, organism-based; settings: dose 5-40 µM
In short: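 Wild-type embryos, 24 hpf, 20 per well in 1 mL egg water, exposed to DOX (100 μM) with or without test compound (5, 15, 40 μM) for 48 h. Survival scored at 96 hpf by inverted fluorescence microscopy; no motion on touch, or loss of atrial and ventricular contractility, counted as dead. Mean ± S.D., n = 4.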

[6] = species: Danio rerio; experiment: Cardioprotective activity in (cmlc2:GFP) transgenic Zebrafish assessed as prevention of doxorubicin-induced heart shape change measured after 48 hrs; type: functional, organism-based
[7] = species: Danio rerio; experiment: Cardioprotective activity in (cmlc2:GFP) transgenic Zebrafish assessed as reduction in doxorubicin-induced cardiac impairment measured after 48 hrs; type: functional, organism-based; in short: as §1
[8] = species: Danio rerio; experiment: Cardioprotective activity against doxorubicin-induced (cmlc2:GFP) transgenic Zebrafish assessed as protection of heart function loss measured after 48 hrs; type: functional, organism-based; settings: dose 20-60 µM; in short: as §1
[9] = species: Danio rerio; experiment: Prevention of doxorubicin-induced Zebrafish mortality assessed as survival rate at 15 uM incubated for 48 hrs by inverted fluorescence microscopy (reference value: 52%); type: functional
[10] = species: Danio rerio; experiment: Cardioprotective activity against Zebrafish assessed as reduction in doxorubicin-induced increase in Cardiac troponin T mRNA level by qRT-PCR analysis; type: functional, organism-based; settings: dose 20-40 µM
In short: (§2)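 Zebrafish embryos, either controls or exposed to doxorubicin with or without test compound. ANP and cTnT mRNA levels measured relative to control. Mean ± S.D., n = 4.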

[11] = system: H9c2; experiment: Cardioprotective activity against rat H9c2 cells assessed as inhibition of doxorubicin-induced mitochondrial membrane potential loss incubated for 48 hrs by JC1 staining based confocal microscopy; settings: dose 1-10 µM
[12] = species: Danio rerio; experiment: Cardioprotective activity against Zebrafish assessed as reduction in doxorubicin-induced increase in natriuretic peptide mRNA level by qRT-PCR analysis; type: functional, organism-based; settings: dose 20-40 µM; in short: as §2
[13] = system: H9c2; experiment: Cardioprotective activity against rat H9c2 cells assessed as inhibition of doxorubicin-induced ROS production preincubated for 48 hrs followed by loading with DCFDA dye for 40 mins by DCF-DA probe based fluorescence assay; type: functional, cell-based; settings: dose 1-10 µM
In short: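 H9c2 cells exposed for 48 h with or without test compound, then loaded with DCFH-DA (5 μM final, in DMEM) for 40 min at 37 °C. Cells washed three times with PBS; DCF fluorescence read by confocal microscopy as the ROS level. Mean ± S.D., n = 3.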

[14] = system: H9c2; experiment: Cardioprotective activity against doxorubicin-induced rat H9c2 cells assessed as protection of cell damage measured after 48 hrs by CCK8 assay; type: functional, cell-based; settings: dose 0.5-12.5 µM
In short: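 H9c2 cells grown in DMEM with 10% FBS and penicillin/streptomycin at 37 °C, 5% CO2, used at 70% confluence. Exposed to DOX (10 μM) with or without test compound (0.5–12.5 μM) for 48 h. CCK-8 (0.5 mg/mL) then added for 4 h to read viability.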

| Structure (SMILES) | Activity [1] [%] | Activity [2] | Activity [9] | also measured |
| --- | --- | --- | --- | --- |
| C[C@@]12CC[C@@H]3[C@@](CC[C@H]4[C@@]3(C)CCC[C@@]4(C)C(=O)OCc3ccccc3)(CC1=O)C2 | 60 |  |  |  |
| C[C@]12CC[C@H]3[C@]4(C)CCC[C@@](C)(N)[C@H]4CC[C@@]3(C1)[C@H](COC(=O)c1cccnc1)[C@H]2O |  | Active |  |  |
| COc1cc(C(=O)OC[C@@H]2C(=O)[C@@]3(C)CC[C@H]4[C@]5(C)CCC[C@@](C)(N)[C@H]5CC[C@@]24C3)cc(OC)c1OC |  | 87% |  | Activity [3]: Dose-Dependent Effect; Activity [4]: Dose-Dependent Effect; Activity [5]: Dose-Dependent Effect; Activity [6]: Dose-Dependent Effect; Activity [7]: Dose-Dependent Effect; Activity [8]: Dose-Dependent Effect |
| COc1cccc(C(=O)OC[C@@H]2C(=O)[C@@]3(C)CC[C@H]4[C@]5(C)CCC[C@@](C)(C(=O)O)[C@H]5CC[C@@]24C3)c1OC |  | 70% |  |  |
| COc1ccc(C(=O)OC[C@@H]2C(=O)[C@@]3(C)CC[C@H]4[C@]5(C)CCC[C@@](C)(C(=O)O)[C@H]5CC[C@@]24C3)c(OC)c1OC | 77 | 77% | 77% | Activity [3]: Dose-Dependent Effect; Activity [4]: Dose-Dependent Effect; Activity [5]: Dose-Dependent Effect; Activity [6]: Dose-Dependent Effect; Activity [7]: Dose-Dependent Effect; Activity [8]: Dose-Dependent Effect |
| COC(=O)[C@]1(C)CCC[C@@]2(C)[C@@H]3CC[C@@]4(C)C[C@]3(CC[C@@H]21)CC4=O |  | 60% |  |  |
| COc1ccc(C(=O)OC[C@@H]2[C@@H](O)[C@@]3(C)CC[C@H]4[C@]5(C)CCC[C@@](C)(N)[C@H]5CC[C@@]24C3)cc1 |  | Active |  |  |
| COc1cc(C(=O)OC[C@@H]2C(=O)[C@@]3(C)CC[C@H]4[C@]5(C)CCC[C@@](C)(C(=O)O)[C@H]5CC[C@@]24C3)cc(OC)c1OC | 68 | 68% | 68% | Activity [3]: Dose-Dependent Effect; Activity [4]: Dose-Dependent Effect; Activity [5]: Dose-Dependent Effect; Activity [6]: Dose-Dependent Effect; Activity [7]: Dose-Dependent Effect; Activity [8]: Dose-Dependent Effect |
| C[C@@]12CC[C@@H]3[C@@](CC[C@H]4[C@@]3(C)CCC[C@@]4(C)N)(CC1=O)C2 | 85 |  |  | Activity [3]: Dose-Dependent Effect; Activity [4]: Dose-Dependent Effect; Activity [5]: Dose-Dependent Effect; Activity [6]: Dose-Dependent Effect; Activity [7]: Dose-Dependent Effect; Activity [8]: Dose-Dependent Effect |
| COc1ccc(C(=O)OC[C@@H]2[C@@H](O)[C@@]3(C)CC[C@H]4[C@]5(C)CCC[C@@](C)(N)[C@H]5CC[C@@]24C3)c(OC)c1OC |  | Active |  |  |
| C[C@@H]1CC(=O)NN=C1c1ccc(NN=C(C#N)C#N)cc1 [LEVOSIMENDAN] | 58 | 74% | 69% | Activity [5]: Dose-Dependent Effect |
| CC(=O)OC[C@@H]1[C@@H](O)[C@@]2(C)CC[C@H]3[C@]4(C)CCC[C@@](C)(C(=O)O)[C@H]4CC[C@@]13C2 |  | inactive |  |  |
| COc1ccc(COC(=O)[C@]2(C)CCC[C@@]3(C)[C@@H]4CC[C@@]5(C)C[C@]4(CC[C@@H]32)CC5=O)cc1 |  |  | 60% |  |
| COc1cccc(C(=O)OC[C@@H]2[C@@H](O)[C@@]3(C)CC[C@H]4[C@]5(C)CCC[C@@](C)(N)[C@H]5CC[C@@]24C3)c1OC |  | Active |  |  |
| COc1ccc(C(=O)OC[C@@H]2C(=O)[C@@]3(C)CC[C@H]4[C@]5(C)CCC[C@@](C)(N)[C@H]5CC[C@@]24C3)c(OC)c1OC |  | 98% |  | Activity [10]: Dose-Dependent Effect; Activity [3]: Dose-Dependent Effect; Activity [4]: Dose-Dependent Effect; Activity [5]: Dose-Dependent Effect; Activity [6]: Dose-Dependent Effect; Activity [7]: Dose-Dependent Effect; Activity [11]: Dose-Dependent Effect; Activity [12]: Dose-Dependent Effect; Activity [13]: Dose-Dependent Effect; Activity [14]: Dose-Dependent Effect; Activity [8]: Dose-Dependent Effect |
| C=C1C(=O)[C@@]2(C)CC[C@@H]3[C@]1(CC[C@H]1[C@@]3(C)CCC[C@@]1(C)C(=O)O)C2 | 50 | 26% | 38% |  |
| COc1ccc(C(=O)OC[C@@H]2C(=O)[C@@]3(C)CC[C@H]4[C@]5(C)CCC[C@@](C)(C(=O)O)[C@H]5CC[C@@]24C3)cc1OC |  | Active |  | Activity ([2]; record 2): >70% |
| COc1ccc(C(=O)OC[C@@H]2[C@@H](O)[C@@]3(C)CC[C@H]4[C@]5(C)CCC[C@@](C)(C(=O)O)[C@H]5CC[C@@]24C3)cc1OC |  | >70% |  |  |
| Cc1ccc(S(=O)(=O)OC[C@@H]2[C@@H](O)[C@@]3(C)CC[C@H]4[C@]5(C)CCC[C@@](C)(C(=O)O)[C@H]5CC[C@@]24C3)cc1 | 60 | 60% | 60% |  |
| COc1cc(C(=O)OC[C@@H]2[C@@H](O)[C@@]3(C)CC[C@H]4[C@]5(C)CCC[C@@](C)(N)[C@H]5CC[C@@]24C3)cc(OC)c1OC |  | Active |  |  |
| C[C@@]12CC[C@@H]3[C@@](CC[C@H]4[C@@]3(C)CCC[C@@]4(C)C(=O)O)(CC1=O)C2 [ISOSTEVIOL] | 57 | inactive | inactive | Activity [3]: Dose-Dependent Effect; Activity [4]: Dose-Dependent Effect; Activity [6]: Dose-Dependent Effect; Activity [7]: Dose-Dependent Effect; Activity [8]: Dose-Dependent Effect |
| C[C@]12CC[C@H]3[C@]4(C)CCC[C@@](C)(C(=O)O)[C@H]4CC[C@@]3(C1)[C@H](COC(=O)C1CCCCC1)[C@H]2O |  | inactive |  |  |
| C[C@]12CC[C@H]3[C@]4(C)CCC[C@@](C)(N)[C@H]4CC[C@@]3(C1)[C@H](CO)[C@H]2O |  | inactive |  |  |
| COc1ccc(CC(=O)OC[C@@H]2[C@@H](O)[C@@]3(C)CC[C@H]4[C@]5(C)CCC[C@@](C)(C(=O)O)[C@H]5CC[C@@]24C3)cc1 |  | >70% |  |  |
| C[C@]12CC[C@H]3[C@]4(C)CCC[C@@](C)(C(=O)O)[C@H]4CC[C@@]3(C1)[C@H](COC(=O)C1CCCCC1)C2=O |  | inactive |  |  |
| Cc1ccc(S(=O)(=O)OC[C@@H]2C(=O)[C@@]3(C)CC[C@H]4[C@]5(C)CCC[C@@](C)(C(=O)O)[C@H]5CC[C@@]24C3)cc1 | 60 | 60% | 60% |  |
| C[C@]12CC[C@H]3[C@]4(C)CCC[C@@](C)(C(=O)O)[C@H]4CC[C@@]3(C1)[C@H](CO)[C@H]2O | 60 | 60% | 60% |  |
| CC(=O)OC[C@@H]1C(=O)[C@@]2(C)CC[C@H]3[C@]4(C)CCC[C@@](C)(C(=O)O)[C@H]4CC[C@@]13C2 |  | inactive |  |  |
| COc1ccc(C(=O)OC[C@@H]2[C@@H](O)[C@@]3(C)CC[C@H]4[C@]5(C)CCC[C@@](C)(C(=O)O)[C@H]5CC[C@@]24C3)cc1 |  | >70% |  |  |
